Laboratory results published in ChEMBL document CHEMBL3861966, “Di-nor- and 17-nor-pimaranes from Icacina trichantha” (J Nat Prod, 2016).

Tests used:
Format in all cases: functional, cell-based
[1] = Cytotoxicity against human MDA-MB-435 cells assessed as decrease in cell viability after 72 hrs by cell titer 96 one solution assay; details: MDA-MB-435, 72 h
Outline: (§1)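 Cells grown at 37 °C, 5% CO2 in RPMI 1640 with 10% FBS, penicillin 100 units/mL, streptomycin 100 μg/mL. Log-phase cells trypsinized, washed twice, seeded at 5000/well, left overnight. DMSO-dissolved samples added at 20, 4, 0.8, 0.16, 0.032 μM (final DMSO 0.5%). After 72 h at 37 °C, viable cells read by MTS-type absorbance kit. IC50 in μM relative to DMSO control.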

[2] = Cytotoxicity against human MDA-MB-231 cells assessed as decrease in cell viability after 72 hrs by cell titer 96 one solution assay; details: MDA-MB-231, 72 h; outline: as §1
[3] = Cytotoxicity against human OVCAR3 cells assessed as decrease in cell viability after 72 hrs by cell titer 96 one solution assay; details: OVCAR-3, 72 h; outline: as §1

Row | Compound | IC50 [1] [nM] | IC50 [2] [µM] | IC50 [3] [µM]
1 | COc1cc2c(c(O)c1C=O)C[C@H]1OC(=O)[C@]3(C)[C@H]1[C@]21CC[C@]3(O)OC1 | > 20000 | > 20 | > 20
2 | COc1cc2c(c3occc13)[C@H](O)[C@H]1OC(=O)[C@]3(C)[C@H]1[C@]21CC[C@]3(O)OC1 | > 20000 | > 20 | > 20
3 | COc1cc2c(c3occc13)[C@H]1OC3O[C@@]4(O)CC[C@@]23[C@H]2[C@@H]1OC(=O)[C@]24C | > 20000 | > 20 | > 20
4 | C[C@]12C(=O)O[C@@H]3[C@@H](O)[C@H]4c5occc5C(=O)C[C@H]4[C@]4(CO[C@@]1(O)[C@@H](O)C4)[C@@H]32 | 2910 | 7.6 | 7.53
5 | COc1cc2c(c3occc13)[C@@H](O)[C@@]1(O)OC[C@@]23CCC(=O)[C@@H](C)[C@@H]31 | > 20000 | > 20 | > 20
6 | C[C@]12C(=O)O[C@@H]3C[C@H]4C5=C(CC[C@H]4[C@]4(CO[C@@]1(O)[C@@H](O)C4)[C@@H]32)C(=O)CO5 | 1480 | 2.85 | 3.23
7 | CC[C@]1(O)C[C@@H]2CN(CCc3c([nH]c4ccccc34)[C@@](C(=O)OC)(c3cc4c(cc3OC)N(C)[C@H]3[C@@](O)(C(=O)OC)[C@H](OC(C)=O)[C@]5(CC)C=CCN6CC[C@]43[C@@H]65)C2)C1 [VINBLASTINE] | 0.49 | – | –
